According to ChEMBL document CHEMBL1126909, “Synthesis and pharmacological examination of benzofuran, indan, and tetralin analogues of 3,4-(methylenedioxy)amphetamine” (J Med Chem, 1993):

Assays:
Type in all cases: functional
Rattus norvegicus [1] = organism: Rattus norvegicus; experiment: Inhibitory concentration against [3H]- 5-HT uptake in crude rat synaptosomes; details: Brain
How it was run: (§1)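 Crude synaptosomes from male Sprague-Dawley rat tissue homogenised in ice-cold isotonic sucrose. Preincubated 5 min at 37 °C under aeration with pargyline (final 100 μM), then chilled. Tritiated transmitter added at 10 nM final and uptake run 5 min at 37 °C. Catecholamine buffer had 0.06 mM ascorbate. Filtered and counted by scintillation. 9–10 concentrations in triplicate, 3–4 experiments, four-parameter logistic fit for IC50 ± SEM.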

Rattus norvegicus [2] = organism: Rattus norvegicus; experiment: Inhibitory concentration against [3H]- DA uptake in crude rat synaptosomes; details: Brain; how it was run: as §1
Rattus norvegicus [3] = organism: Rattus norvegicus; experiment: Inhibitory concentration against [3H]- NE uptake in crude rat synaptosomes; details: Brain; how it was run: as §1
Rattus norvegicus [4] = experiment: Percentage of nondisrupted animals selecting drug liver in 3 trained at 0.643 mg/kg; SDL
How it was run: (§2)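 Rats and training are as above: male Sprague-Dawley, food-restricted, with training doses per drug group. Test drug was given ip in saline 30 min before extinction sessions. %SDL is the share of nondisrupted rats reaching 50 presses on the drug lever. A rat not completing 50 presses in 5 min was scored as disrupted.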

Rattus norvegicus [5] = experiment: Percentage of nondisrupted animals selecting drug liver in 3 trained at 0.215 mg/kg; SDL; how it was run: as §2
Rattus norvegicus [6] = experiment: Percentage of nondisrupted animals selecting drug liver in 3 trained at 0.857 mg/kg; SDL; how it was run: as §2
Rattus norvegicus [7] = experiment: Number of animals tested to that of number of animals disrupted in 3 trained at 0.215 mg/kg; Number of animals tested=11
How it was run: (§3)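 Drug-discrimination rats were male Sprague-Dawley, 175–200 g, kept at about 80% of free-feeding weight. They were trained against saline on (S)-1c·HCl 1.75 mg/kg, 3·HCl 1.71 mg/kg or (S)-amphetamine sulfate 1 mg/kg. Test drug was given ip in 0.9% saline at 1 mL/kg, 30 min before sessions run under extinction. A session ended at 50 presses on one lever; failing 50 presses within 5 min was scored as disrupted.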

Rattus norvegicus [8] = experiment: Tested for drug-discrimination stimulus effect at 0.215 mg/kg; 0.31-0.74
Rattus norvegicus [9] = experiment: Number of animals tested to that of number of animals disrupted in 3 trained at 0.857 mg/kg; Number of animals tested=11; how it was run: as §3
Rattus norvegicus [10] = experiment: Number of animals tested to that of number of animals disrupted in 3 trained at 0.108 mg/kg; Number of animals tested=8; how it was run: as §3
Rattus norvegicus [11] = experiment: Number of animals tested to that of number of animals disrupted in 3 trained at 1.286 mg/kg; Number of animals tested=8; how it was run: as §3
Rattus norvegicus [12] = experiment: Percentage of nondisrupted animals selecting drug liver in S-1c trained at 0.429 mg/kg; SDL
Rattus norvegicus [13] = experiment: Number of animals tested to that of number of animals disrupted in S-1c trained at 0.857 mg/kg; Number of animals tested=10; how it was run: as §3
Rattus norvegicus [14] = experiment: Percentage of nondisrupted animals selecting drug liver in 3 trained at 1.286 mg/kg; SDL; how it was run: as §2
Rattus norvegicus [15] = experiment: Percentage of nondisrupted animals selecting drug liver in S-1c trained at 0.643 mg/kg; SDL
Rattus norvegicus [16] = experiment: Percentage of nondisrupted animals selecting drug liver in 3 trained at 0.108 mg/kg; SDL; how it was run: as §2
Rattus norvegicus [17] = experiment: Tested for drug-discrimination stimulus effect at 0.429 mg/kg; 0.24-0.57
How it was run: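 Male Sprague-Dawley rats (175–200 g) held at about 80% of free-feeding weight were trained on two levers to tell (S)-1c·HCl 1.75 mg/kg from saline. Test drugs were given in 0.9% saline, ip, 30 min before sessions run under extinction. A session ended at 50 presses on one lever, or was scored disrupted if not done within 5 min. %SDL counts nondisrupted rats. ED50 and 95% CI were derived by Litchfield–Wilcoxon.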

Rattus norvegicus [18] = experiment: Number of animals tested to that of number of animals disrupted in 3 trained at 0.643 mg/kg; Number of animals tested=12; how it was run: as §3
Rattus norvegicus [19] = experiment: Percentage of nondisrupted animals selecting drug liver in S-1c trained at 0.857 mg/kg; SDL
Rattus norvegicus [20] = experiment: Percentage of nondisrupted animals selecting drug liver in S-1c trained at 0.215 mg/kg; SDL; how it was run: as §2
Rattus norvegicus [21] = experiment: Number of animals tested to that of number of animals disrupted in S-1c trained at 0.215 mg/kg; Number of animals tested=10; how it was run: as §3
Rattus norvegicus [22] = experiment: Number of animals tested to that of number of animals disrupted in S-1c trained at 0.429 mg/kg; Number of animals tested=11; how it was run: as §3
Rattus norvegicus [23] = experiment: Number of animals tested to that of number of animals disrupted in 3 trained at 0.429 mg/kg; Number of animals tested=12; how it was run: as §3
Rattus norvegicus [24] = experiment: Number of animals tested to that of number of animals disrupted in S-1c trained at 0.643 mg/kg; Number of animals tested=10; how it was run: as §3
Rattus norvegicus [25] = organism: Rattus norvegicus; experiment: Inhibitory concentration against [3H]- DA uptake, p<0.0001
Rattus norvegicus [26] = experiment: Percentage of nondisrupted animals selecting drug liver in 3 trained at 0.429 mg/kg; SDL; how it was run: as §2

CC(N)Cc1ccc2c(c1)CCCC2 (stereo unspecified)
IC50 (Rattus norvegicus [1]): 121 nM | IC50 (Rattus norvegicus [2]): 6.44 µM | IC50 (Rattus norvegicus [3]): 3.37 µM

CC(N)Cc1ccc2c(c1)OCO2 (stereo unspecified) [TENAMFETAMINE]
IC50 (Rattus norvegicus [1]): 369 nM | IC50 (Rattus norvegicus [2]): 1.36 µM | IC50 (Rattus norvegicus [3]): 0.629 µM

CC(N)Cc1ccc2c(c1)CCO2 (stereo unspecified)
SDL (Rattus norvegicus [4]): 75% | SDL (Rattus norvegicus [5]): 33% | SDL (Rattus norvegicus [6]): 86% | Activity (Rattus norvegicus [7]): 8 | ED50 (Rattus norvegicus [8]): 0.48 mg/kg | Activity (Rattus norvegicus [9]): 4 | Activity (Rattus norvegicus [10]): 3 | Activity (Rattus norvegicus [11]): 5 | IC50 (Rattus norvegicus [1]): 130 nM | SDL (Rattus norvegicus [12]): 50% | Activity (Rattus norvegicus [13]): 4 | SDL (Rattus norvegicus [14]): 100% | SDL (Rattus norvegicus [15]): 71% | SDL (Rattus norvegicus [16]): 0% | ED50 (Rattus norvegicus [17]): 0.37 mg/kg | Activity (Rattus norvegicus [18]): 4 | SDL (Rattus norvegicus [19]): 100% | SDL (Rattus norvegicus [20]): 25% | Activity (Rattus norvegicus [21]): 2 | IC50 (Rattus norvegicus [3]): 3.24 µM | Activity (Rattus norvegicus [22]): 5 | Activity (Rattus norvegicus [23]): 6 | Activity (Rattus norvegicus [24]): 3 | IC50 (Rattus norvegicus [25]): 7.09 µM | SDL (Rattus norvegicus [26]): 50%
